The values below come from ChEMBL document CHEMBL1125775 (J Med Chem, 1991).

In general, IC50 refers to the concentration at which inhibition is half-maximal. Low values mean greater potency in that assay, high ones weaker potency in that assay.

Series [1] has as its target T1, Adrenergic receptor alpha-1 (Rattus norvegicus, UniProt P15823+P23944+P43140).
T1 sequence (P15823 whole entry): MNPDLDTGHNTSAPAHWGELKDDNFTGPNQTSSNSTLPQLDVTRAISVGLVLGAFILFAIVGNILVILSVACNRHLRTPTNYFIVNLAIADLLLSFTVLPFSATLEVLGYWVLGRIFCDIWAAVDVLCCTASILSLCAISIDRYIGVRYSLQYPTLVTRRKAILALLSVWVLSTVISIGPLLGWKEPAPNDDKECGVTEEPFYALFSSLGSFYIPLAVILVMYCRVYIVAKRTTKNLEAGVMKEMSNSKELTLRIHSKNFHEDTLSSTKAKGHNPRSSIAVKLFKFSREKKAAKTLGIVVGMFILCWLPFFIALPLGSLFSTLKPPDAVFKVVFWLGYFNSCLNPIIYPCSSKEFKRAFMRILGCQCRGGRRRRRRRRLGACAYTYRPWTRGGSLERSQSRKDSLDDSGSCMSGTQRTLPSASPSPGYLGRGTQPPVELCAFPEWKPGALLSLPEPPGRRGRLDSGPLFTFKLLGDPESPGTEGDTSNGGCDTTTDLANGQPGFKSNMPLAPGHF
T1 sequence (P23944 whole entry): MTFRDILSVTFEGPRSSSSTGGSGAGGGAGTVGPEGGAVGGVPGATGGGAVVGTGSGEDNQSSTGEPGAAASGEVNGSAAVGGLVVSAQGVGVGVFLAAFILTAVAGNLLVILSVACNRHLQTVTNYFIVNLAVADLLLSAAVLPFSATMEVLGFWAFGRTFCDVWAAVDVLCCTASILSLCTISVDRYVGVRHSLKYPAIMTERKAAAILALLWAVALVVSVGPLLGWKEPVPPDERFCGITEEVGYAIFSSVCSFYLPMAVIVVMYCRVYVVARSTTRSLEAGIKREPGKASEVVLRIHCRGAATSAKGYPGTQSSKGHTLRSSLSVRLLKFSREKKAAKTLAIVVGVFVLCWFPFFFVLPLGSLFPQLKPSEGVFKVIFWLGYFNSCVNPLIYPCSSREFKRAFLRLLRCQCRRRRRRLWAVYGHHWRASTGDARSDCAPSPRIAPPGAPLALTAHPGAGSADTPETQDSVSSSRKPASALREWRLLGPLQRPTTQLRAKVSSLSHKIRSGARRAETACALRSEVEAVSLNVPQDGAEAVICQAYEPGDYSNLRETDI
T1 sequence (P43140 whole entry): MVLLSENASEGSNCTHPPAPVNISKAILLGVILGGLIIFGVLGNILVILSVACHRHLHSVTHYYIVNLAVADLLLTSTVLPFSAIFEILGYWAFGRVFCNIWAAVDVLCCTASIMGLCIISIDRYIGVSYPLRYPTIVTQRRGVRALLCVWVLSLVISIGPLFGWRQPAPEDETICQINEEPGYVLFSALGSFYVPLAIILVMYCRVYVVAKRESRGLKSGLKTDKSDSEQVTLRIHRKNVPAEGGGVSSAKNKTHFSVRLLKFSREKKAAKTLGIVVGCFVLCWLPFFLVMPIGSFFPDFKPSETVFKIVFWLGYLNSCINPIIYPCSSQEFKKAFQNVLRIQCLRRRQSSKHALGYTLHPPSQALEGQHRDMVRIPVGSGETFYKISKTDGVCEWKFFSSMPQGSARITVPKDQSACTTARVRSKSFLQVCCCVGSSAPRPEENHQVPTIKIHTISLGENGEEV
Nature of the series: Compound was tested for the binding affinity against Alpha-1 adrenergic receptor. The class given is protein assay. Summed up: (§1)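 Radioligand binding at α1 adrenergic receptors using [3H]prazosin in a standard binding assay.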

The target in another series is Glutamate NMDA receptor. The series is described as follows: N-methyl-D-aspartate glutamate receptor antagonistic activity in cell culture(CC)model. The class given is functional. In a few lines: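 Functional NMDA antagonism in rat hippocampal cell cultures. Read-out is protection of the cultured neurons against toxicity from extracellularly applied glutamate (the glutamate-induced hippocampal neurodegeneration model).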

Series [2] deals with Alpha-1 adrenergic receptor versus NMDA receptor. The series is described as follows: (§2) Therapeutic index is the ratio of IC50 value for Alpha-1 adrenergic receptor to that for NMDA. To be noted: read-out: TI. Summed up: (§3)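 Selectivity index calculated as α1 adrenergic potency ([3H]prazosin binding) divided by activity in the rat hippocampal culture glutamate-neurotoxicity model.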

Series [3] deals with T1, Adrenergic receptor alpha-1. Nature of the series: Binding affinity against alpha-1 adrenergic receptor. Format: protein assay. Summed up:
as §1

The nature of series [4]: as §2. In a few lines:
as §3

For a further series, the target named is Histamine H1 receptor (Homo sapiens, UniProt P35367). Nature of the series: Compound was tested for the binding affinity against histamine H1 receptor by using [3H]mepyramine as radioligand.
Sequence of Histamine H1 receptor (P35367 whole entry): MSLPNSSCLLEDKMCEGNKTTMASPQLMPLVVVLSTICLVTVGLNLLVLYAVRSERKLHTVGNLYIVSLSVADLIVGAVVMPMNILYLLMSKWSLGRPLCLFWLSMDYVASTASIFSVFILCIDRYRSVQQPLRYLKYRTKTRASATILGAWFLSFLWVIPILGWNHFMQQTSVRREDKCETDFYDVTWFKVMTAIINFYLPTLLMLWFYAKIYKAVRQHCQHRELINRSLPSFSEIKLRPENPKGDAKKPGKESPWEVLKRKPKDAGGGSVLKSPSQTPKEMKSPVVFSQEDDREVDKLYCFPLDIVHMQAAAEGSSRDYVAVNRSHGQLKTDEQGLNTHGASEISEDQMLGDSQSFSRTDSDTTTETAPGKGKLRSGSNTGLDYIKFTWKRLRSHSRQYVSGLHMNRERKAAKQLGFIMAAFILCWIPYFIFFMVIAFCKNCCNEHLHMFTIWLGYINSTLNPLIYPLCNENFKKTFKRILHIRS
For series [5], the target named is Muscarinic acetylcholine receptor M3 (Rattus norvegicus, UniProt P08483). Nature of the series: Compound was tested for the binding affinity against muscarinic acetylcholine receptorby using [3H]QNB as radioligand.
Sequence of Muscarinic acetylcholine receptor M3 (P08483 whole entry): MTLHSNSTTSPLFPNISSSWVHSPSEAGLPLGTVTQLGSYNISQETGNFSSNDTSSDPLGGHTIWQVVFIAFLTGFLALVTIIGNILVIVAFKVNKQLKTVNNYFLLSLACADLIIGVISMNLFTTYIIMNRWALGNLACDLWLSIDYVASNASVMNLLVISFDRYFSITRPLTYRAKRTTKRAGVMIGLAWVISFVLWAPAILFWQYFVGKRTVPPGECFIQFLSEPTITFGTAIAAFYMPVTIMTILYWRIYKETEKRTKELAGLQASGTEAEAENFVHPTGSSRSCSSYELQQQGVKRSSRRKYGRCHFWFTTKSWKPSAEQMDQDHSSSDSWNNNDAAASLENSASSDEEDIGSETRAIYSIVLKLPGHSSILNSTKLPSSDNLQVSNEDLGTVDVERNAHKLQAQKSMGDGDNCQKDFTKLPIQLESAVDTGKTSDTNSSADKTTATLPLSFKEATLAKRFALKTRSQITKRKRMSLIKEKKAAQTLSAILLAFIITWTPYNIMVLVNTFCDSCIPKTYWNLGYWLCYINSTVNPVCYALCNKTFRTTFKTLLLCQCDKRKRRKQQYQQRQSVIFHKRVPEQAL
The next series concerns the target D(2) dopamine receptor (Homo sapiens, UniProt P14416). The series is described as follows: Compound was tested for the binding affinity against dopamine receptor D2 by using [3H]spiperone as radioligand.
For a further series, the target named is D(1A) dopamine receptor (Mus musculus, UniProt Q61616). Nature of the series: Compound was tested for the binding affinity against dopamine receptor D1 by using [3H]-SCH- 23390 as radioligand.
Sequence of D(1A) dopamine receptor (Q61616 whole entry): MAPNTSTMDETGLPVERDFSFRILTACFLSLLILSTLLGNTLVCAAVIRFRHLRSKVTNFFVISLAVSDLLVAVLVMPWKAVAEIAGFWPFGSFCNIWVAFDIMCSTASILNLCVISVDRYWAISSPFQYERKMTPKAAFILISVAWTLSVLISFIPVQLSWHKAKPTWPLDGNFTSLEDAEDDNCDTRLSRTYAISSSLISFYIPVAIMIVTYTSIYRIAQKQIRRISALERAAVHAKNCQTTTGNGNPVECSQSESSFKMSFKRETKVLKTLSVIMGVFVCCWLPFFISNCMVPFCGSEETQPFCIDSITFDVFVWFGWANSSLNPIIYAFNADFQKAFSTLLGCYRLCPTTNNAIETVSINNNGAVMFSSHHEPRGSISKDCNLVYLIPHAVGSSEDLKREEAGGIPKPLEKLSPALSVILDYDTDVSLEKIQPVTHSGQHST
Series [6] addresses 5-hydroxytryptamine receptor 2A (Bos taurus, UniProt Q75Z89). Nature of the series: Compound was tested for the binding affinity against 5-hydroxytryptamine 2 receptor by using [3H]ketanserin as radioligand.
The target of another series is Mu-type opioid receptor (Homo sapiens, UniProt P35372). Nature of the series: Compound was tested for the binding affinity against opioid receptor mu by using [3H]naloxone as radioligand.
Sequence of Mu-type opioid receptor (P35372 whole entry): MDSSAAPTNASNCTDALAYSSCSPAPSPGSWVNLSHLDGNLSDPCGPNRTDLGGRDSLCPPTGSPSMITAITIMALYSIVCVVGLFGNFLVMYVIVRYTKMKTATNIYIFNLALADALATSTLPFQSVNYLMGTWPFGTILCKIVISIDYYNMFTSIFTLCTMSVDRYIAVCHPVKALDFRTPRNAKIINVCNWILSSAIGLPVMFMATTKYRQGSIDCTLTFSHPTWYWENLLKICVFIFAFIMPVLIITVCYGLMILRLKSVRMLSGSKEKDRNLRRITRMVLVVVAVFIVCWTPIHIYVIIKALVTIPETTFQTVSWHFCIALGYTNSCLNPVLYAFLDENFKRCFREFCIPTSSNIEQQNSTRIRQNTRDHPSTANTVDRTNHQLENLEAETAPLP
Series [7] has as its target T2, 5-hydroxytryptamine receptor 1A (Mus musculus, UniProt Q64264).
T2 sequence (Q64264 whole entry): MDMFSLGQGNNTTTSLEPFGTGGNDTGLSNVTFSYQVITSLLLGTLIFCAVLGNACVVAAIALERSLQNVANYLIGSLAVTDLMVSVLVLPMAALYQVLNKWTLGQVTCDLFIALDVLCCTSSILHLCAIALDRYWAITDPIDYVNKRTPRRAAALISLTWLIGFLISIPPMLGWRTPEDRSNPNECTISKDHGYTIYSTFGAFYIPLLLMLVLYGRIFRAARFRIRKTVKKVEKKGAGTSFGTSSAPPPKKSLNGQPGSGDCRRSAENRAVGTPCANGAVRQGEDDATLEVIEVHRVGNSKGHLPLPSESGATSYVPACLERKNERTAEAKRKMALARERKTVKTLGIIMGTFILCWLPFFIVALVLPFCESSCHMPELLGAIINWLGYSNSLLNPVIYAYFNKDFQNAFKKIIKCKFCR
The series is described as follows: Compound was tested for the binding affinity against 5-hydroxytryptamine 1A receptor by using [3H]DPAT as radioligand.

Sequence of 5-hydroxytryptamine receptor 2A (Q75Z89 whole entry): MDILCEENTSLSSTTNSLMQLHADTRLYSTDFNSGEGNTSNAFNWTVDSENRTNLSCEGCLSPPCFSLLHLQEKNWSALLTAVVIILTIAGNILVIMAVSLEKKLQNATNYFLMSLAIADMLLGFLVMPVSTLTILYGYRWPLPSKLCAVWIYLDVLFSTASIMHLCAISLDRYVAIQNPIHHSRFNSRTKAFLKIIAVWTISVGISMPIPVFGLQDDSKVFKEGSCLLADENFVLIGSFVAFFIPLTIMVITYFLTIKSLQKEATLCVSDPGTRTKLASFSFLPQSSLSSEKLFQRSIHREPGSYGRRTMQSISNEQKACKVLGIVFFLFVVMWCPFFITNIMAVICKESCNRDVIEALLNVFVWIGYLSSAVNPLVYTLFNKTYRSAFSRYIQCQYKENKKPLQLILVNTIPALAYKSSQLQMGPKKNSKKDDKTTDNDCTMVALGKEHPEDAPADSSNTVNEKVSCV
Sequence of D(2) dopamine receptor (P14416 whole entry): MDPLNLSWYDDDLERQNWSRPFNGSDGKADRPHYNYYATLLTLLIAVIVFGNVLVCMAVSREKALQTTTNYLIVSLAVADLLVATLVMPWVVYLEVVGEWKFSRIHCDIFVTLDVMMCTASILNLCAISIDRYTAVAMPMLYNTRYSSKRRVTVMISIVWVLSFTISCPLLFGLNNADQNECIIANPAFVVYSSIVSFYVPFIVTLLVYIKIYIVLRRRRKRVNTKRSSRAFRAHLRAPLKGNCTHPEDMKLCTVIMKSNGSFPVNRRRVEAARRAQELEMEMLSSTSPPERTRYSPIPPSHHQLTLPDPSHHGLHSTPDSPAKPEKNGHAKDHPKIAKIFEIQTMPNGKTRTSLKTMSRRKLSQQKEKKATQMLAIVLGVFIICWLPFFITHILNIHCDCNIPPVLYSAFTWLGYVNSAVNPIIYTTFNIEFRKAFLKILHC

With `C[C@@H]([C@@H](O)c1ccc(O)cc1)N1CCN(Cc2ccccc2)CC1`, the half-maximal inhibitory concentration (IC50) in series [1] amounted to 4633 nM; against Glutamate NMDA receptor, 10000 nM.

Consider `OC(CN1CCC(Cc2ccccc2)CC1)c1ccccc1` (stereo not given), for which the IC50 against Glutamate NMDA receptor turned out to be 5000 nM; in [3], 2133 nM. Further, the selectivity ratio in series [2] is 0.43.

As to `C[C@@H]([C@H](O)c1ccc(O)cc1)N1CCCCC1`, the concentration for half-maximal inhibition (IC50) (against Glutamate NMDA receptor; in series [3]) was over 10000 nM each time.

Turning to `C[C@@H]([C@@H](O)c1ccccc1)N1CCC(Cc2ccccc2)CC1`, the concentration for half-maximal inhibition (IC50) came out at 3700 nM against Glutamate NMDA receptor and 3400 nM in series [3]. Also, the selectivity ratio in series [2] came out at 0.92.

On to `C[C@@H]([C@H](O)c1ccc(F)cc1)N1CCC(Cc2ccccc2)CC1`, for which the selectivity ratio in series [2] came out at 0.94. The same compound came in with an IC50 in series [3] of 220 nM.

Consider `C[C@@H]([C@@H](O)c1ccc(O)cc1)N1CCC(Cc2ccccc2)CC1` (stereo in doubt; 18) [(S)-IFENPRODIL], for which, in [4], the TI stood at 48. This compound also gave an IC50 in [3] of 2306 nM.

For the compound `c1ccc(CCN2CCC(Cc3ccccc3)CC2)cc1`, the IC50 amounted to 290 nM on Glutamate NMDA receptor and 347 nM in series [3]. Further, the selectivity ratio in [2] is 1.19.

`C[C@@H]([C@H](O)c1ccc(O)cc1)N1CCC(Cc2ccccc2)CC1` [(R,S)-IFENPRODIL] registered an IC50 in series [3] of 135 nM.

Consider `C[C@@H]([C@@H](O)c1ccc(O)cc1)N1CCC(Cc2ccccc2)CC1` (stereo in doubt; 19) [(S)-IFENPRODIL], for which the IC50 in series [3] is recorded as 629 nM.

Consider `C[C@@H]([C@@H](O)c1ccc(O)cc1)N1CCCCC1`, for which the IC50 (against Glutamate NMDA receptor; in series [3]) was over 10000 nM throughout.

As to `C[C@@H]([C@@H](O)c1ccc(F)cc1)N1CCC(Cc2ccccc2)CC1`, the IC50 against Glutamate NMDA receptor is 100 nM; in [3], 2566 nM. The selectivity ratio in series [2] came to 25.6.

Take `CC(C(O)c1ccc(O)cc1)N1CCC(Cc2ccccc2)CC1` (stereo not given) [IFENPRODIL]: the half-inhibitory concentration (IC50) in series [1] is 100 nM; on Histamine H1 receptor, 1000 nM; in series [5], over 1000 nM; on D(2) dopamine receptor, over 1000 nM; on D(1A) dopamine receptor it was over 1000 nM; in series [6] it was 610 nM. Also, the figures for the half-maximal inhibitory concentration (IC50) (at Mu-type opioid receptor; in series [7]) were over 1000 nM and 238 nM, respectively.

For `CC(Cc1ccc(O)cc1)N1CCC(Cc2ccccc2)CC1` (stereo not given), the figures for the IC50 (against Glutamate NMDA receptor; in series [3]) were 153 nM and 130 nM, respectively. Besides, in series [2], the selectivity ratio turned out to be 0.85.

On to `CC(CO)N1CCC(Cc2ccccc2)CC1` (stereo not given), for which the IC50 (on Glutamate NMDA receptor; in [3]) was over 10000 nM each time.

Consider `C[C@@H]([C@@H](O)c1ccc(O)cc1)N1CCN(C(=O)c2ccccc2)CC1`, for which the IC50 (against Glutamate NMDA receptor; in series [3]) was over 10000 nM in each case.

Turning to `C[C@@H]([C@H](O)c1ccccc1)N1CCC(Cc2ccccc2)CC1`, the selectivity ratio in [2] came to 0.28. For the same compound, in [3], the IC50 came out at 573 nM.

Compound `C[C@@H]([C@@H](O)c1ccc(O)cc1)N1CCC(Cc2ccccc2)CC1` (stereo in doubt; 2) [(S)-IFENPRODIL] showed an IC50 in series [1] of 843 nM.

`CCCC1CCN([C@@H](C)[C@@H](O)c2ccc(O)cc2)CC1`: the IC50 at Glutamate NMDA receptor stood at 6300 nM; in series [3], 2867 nM. For the same compound, in series [2], the selectivity ratio came out at 0.61.
